Active and inactive are the calls of the source. The rule behind the calls is not given here.

Assay [1] deals with RAW264.7. Description: Antiinflammatory activity in mouse RAW264.7 cells assessed as inhibition of LPS-induced nitric oxide production administered 30 mins prior to LPS challenge measured after 20 hrs by Griess assay. It counts as functional, cell-based. The essentials:
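RAW 264.7 cells at 3 × 10^5 cells/mL in phenol red-free 10% FBS DMEM, pretreated for 30 min, then given 1 μg/mL LPS for 20 h. Nitrite in the medium was read by Griess reaction at 540 nm against a sodium nitrite standard curve. % inhibition was calculated versus vehicle control, and IC50 by nonlinear regression. Mean ± SD of triplicates.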

The test system of assay [2] is RAW264.7. As to the kind of experiment: Antiinflammatory activity in mouse RAW264.7 cells assessed as inhibition of LPS-induced iNOS mRNA expression at 40 uM after 5 hrs by RT-PCR analysis relative to control. It counts as functional. In short, it runs like this: (§1)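 RAW 264.7 cells exposed to 1 μg/mL LPS with or without compound for 5 h. Total RNA was analysed by RT-PCR: 25−30 cycles with annealing at 55 °C. Products were separated on 2% agarose gel with SYBR-Safe staining. Experiments in triplicate.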

The test system of assay [3] is RAW264.7. As to the kind of experiment: Inhibition of LPS-induced NF-kappaB transcriptional activity in mouse RAW264.7 cells treated 2 hrs prior to LPS challenge measured after 16 hrs by SEAP reporter gene assay relative to control. It counts as cell-based. In short, it runs like this:
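NF-κB SEAP reporter assay in RAW 264.7 cells: 2 h compound pretreatment, then LPS for 16 h. Supernatants heated 65 °C for 5 min, then reacted with 2 M diethanolamine, 1 mM MgCl2 and 500 μM MUP for 1 h at 37 °C in the dark. Fluorescence read at ex 360/em 449 nm and normalized to protein. Expressed relative to vehicle control without LPS; triplicates.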

Assay [4] has as its target Transcription factor p65 (Mus musculus) (UniProt Q04207). As to the kind of experiment: Inhibition of LPS-induced NF-kappaB p65 binding to DNA in mouse RAW264.7 cells at 10 to 40 uM after 1.5 hrs by spectrophotometry. It counts as cell-based.
For assay [5], the system named is RAW264.7. As to the kind of experiment: Antiinflammatory activity in mouse RAW264.7 cells assessed as inhibition LPS-induced IL-1beta mRNA expression at 10 uM after 4 hrs by RT-PCR analysis relative to control. It counts as functional. The essentials: (§2)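 RAW 264.7 cells stimulated with LPS (1 μg/mL) with or without compound for 4 h. Total RNA was isolated and cytokine mRNA was analysed by RT-PCR: 94 °C 4 min, then 25−30 cycles of 94/55/72 °C for 30 s each, then 72 °C 5 min. Products were run on 2% agarose and stained with SYBR-Safe. Triplicate, representative of three experiments.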

Assay [6] concerns the target Mitogen-activated protein kinase 1 and 3 (ERK2 and ERK1) (Mus musculus) (UniProt P63085+Q63844). Description: Inhibition LPS-induced ERK1/2 phosphorylation at Thr202/Tyr204 in mouse RAW264.7 cells at 10 uM administered 30 mins prior to LPS challenge measured after 30 mins by Western blotting analysis. It counts as cell-based. In short, it runs like this:
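RAW 264.7 cells pretreated with compound for 30 min, then stimulated with LPS for 30 min. Protein extracts were Western blotted for phosphorylated ERK and JNK (SDS-PAGE, PVDF, ECL detection).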

The subject of assay [7] is Rattus norvegicus. As to the kind of experiment: Antiinflammatory activity in rat paw edema model assessed as inhibition of carrageenan-induced paw edema at 10 mg/kg, po administered 30 mins prior to carrageenan challenge measured after 4 hrs relative to vehicle-treated control. It counts as functional. The essentials:
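Male SD rats (150−170 g) given compound orally in 0.5% CMC-Na 30 min before subplantar injection of 0.1 mL 1% carrageenan; the contralateral paw received saline. Paw volume was measured by plethysmometer from 0 to 6 h, with inhibition taken at 4 h versus vehicle. Mean ± SD, n = 6.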

Assay [8] relates to Rattus norvegicus. As to the kind of experiment: Antiinflammatory activity in rat paw edema model assessed as inhibition of carrageenan-induced IL-1beta protein expression in paw tissue at 20 mg/kg, po administered 30 mins prior to carrageenan challenge measured after 6 hrs by Western blotting analysis relative to vehicle-treated control. It counts as functional, organism-based. On the set-up: dose 20 mg/kg. The essentials: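 SD rats received compound orally in 0.5% CMC-Na 30 min before subplantar injection of 0.1 mL 1% carrageenan in saline. Paws were removed at 6 h, homogenized, and iNOS, COX-2 and IL-1β were assessed by Western blot. Triplicate, representative of three experiments.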

Assay [9] concerns RAW264.7. As to the kind of experiment: Antiinflammatory activity in mouse RAW264.7 cells assessed as inhibition of LPS-induced iNOS protein expression at 10 uM after 16 hrs by Western blotting analysis relative to control. It counts as functional. The essentials: (§3)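 RAW 264.7 cells given LPS (1 μg/mL) with or without compound for 16 h. Cell lysates were Western blotted for iNOS and COX-2 (6−15% SDS-PAGE, PVDF, ECL detection). Performed in triplicate.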

Assay [10] relates to RAW264.7. Description: Antiinflammatory activity in mouse RAW264.7 cells assessed as inhibition of LPS-induced iNOS protein expression at 40 uM after 16 hrs by Western blotting analysis relative to control. It counts as functional. The essentials:
as §3

Assay [11] relates to RAW264.7. As to the kind of experiment: Antiinflammatory activity in mouse RAW264.7 cells assessed as inhibition of LPS-induced COX2 protein expression at 10 uM after 16 hrs by Western blotting analysis relative to control. It counts as functional. The essentials:
as §3

Assay [12] deals with RAW264.7. As to the kind of experiment: Antiinflammatory activity in mouse RAW264.7 cells assessed as inhibition of LPS-induced COX2 protein expression at 20 uM after 16 hrs by Western blotting analysis relative to control. It counts as functional. The essentials: as §3
For assay [13], the system named is RAW264.7. As to the kind of experiment: Antiinflammatory activity in mouse RAW264.7 cells assessed as inhibition of LPS-induced COX2 protein expression at 40 uM after 16 hrs by Western blotting analysis relative to control. It counts as functional. The essentials: as §3
Assay [14] has as its system RAW264.7. Description: Antiinflammatory activity in mouse RAW264.7 cells assessed as inhibition of LPS-induced COX2 mRNA expression at 10 uM after 5 hrs by RT-PCR analysis relative to control. It counts as functional. The essentials:
as §1

The test system of assay [15] is RAW264.7. As to the kind of experiment: Antiinflammatory activity in mouse RAW264.7 cells assessed as inhibition of LPS-induced COX2 mRNA expression at 20 uM after 5 hrs by RT-PCR analysis relative to control. It counts as functional. The essentials: as §1
Assay [16] relates to RAW264.7. As to the kind of experiment: Inhibition of LPS-induced NFkappaB transcriptional activity in mouse RAW264.7 cells assessed as reduction of phosphorylated IkappaB-alpha level at 40 uM after 30 mins by Western blotting analysis relative to control. It counts as cell-based. The essentials: (§4)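 Macrophages were exposed to compound for 30 min before LPS stimulation, with proteins extracted 30 min later. Nuclear extracts were prepared in Tris/KCl/NP-40 lysis buffer, then 420 mM NaCl buffer, and the cytosolic fraction was kept for IκB-α. Western blot on PVDF with ECL detection. Tests in triplicate; representative of three separate experiments.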

Assay [17] concerns RAW264.7. As to the kind of experiment: Inhibition of LPS-induced NFkappaB transcriptional activity in mouse RAW264.7 cells assessed as […] at 40 uM after 30 mins by Western blotting analysis relative to control. It counts as cell-based. The essentials:
as §4

In assay [18] the test system is RAW264.7. As to the kind of experiment: Antiinflammatory activity in mouse RAW264.7 cells assessed as inhibition LPS-induced TNF-alpha mRNA expression at 20 uM after 4 hrs by RT-PCR analysis relative to control. It counts as functional. The essentials: as §2

Mitogen-activated protein kinase 1 and 3 (ERK2 and ERK1) (Mus musculus), sequence (P63085 whole entry, looked up): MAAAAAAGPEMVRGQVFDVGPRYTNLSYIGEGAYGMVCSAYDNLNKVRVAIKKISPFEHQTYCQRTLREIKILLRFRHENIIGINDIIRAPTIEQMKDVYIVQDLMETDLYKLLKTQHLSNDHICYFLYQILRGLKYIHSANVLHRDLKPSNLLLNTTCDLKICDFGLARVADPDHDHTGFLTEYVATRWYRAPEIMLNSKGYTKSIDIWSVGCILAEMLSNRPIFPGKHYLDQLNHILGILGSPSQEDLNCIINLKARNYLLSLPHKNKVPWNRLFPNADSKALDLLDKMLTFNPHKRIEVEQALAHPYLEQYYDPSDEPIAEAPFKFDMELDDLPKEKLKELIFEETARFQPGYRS
Mitogen-activated protein kinase 1 and 3 (ERK2 and ERK1) (Mus musculus), sequence (Q63844 whole entry, looked up): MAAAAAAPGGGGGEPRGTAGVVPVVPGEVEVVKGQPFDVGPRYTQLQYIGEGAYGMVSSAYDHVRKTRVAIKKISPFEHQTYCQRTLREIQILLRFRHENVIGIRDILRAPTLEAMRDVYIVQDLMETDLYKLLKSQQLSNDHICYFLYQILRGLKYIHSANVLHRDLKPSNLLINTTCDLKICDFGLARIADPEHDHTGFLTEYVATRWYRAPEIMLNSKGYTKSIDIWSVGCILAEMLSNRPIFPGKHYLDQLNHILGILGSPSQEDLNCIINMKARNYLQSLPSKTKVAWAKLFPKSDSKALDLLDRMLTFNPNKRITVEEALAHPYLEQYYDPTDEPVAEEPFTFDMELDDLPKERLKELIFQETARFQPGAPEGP
Transcription factor p65 (Mus musculus), sequence (Q04207 whole entry): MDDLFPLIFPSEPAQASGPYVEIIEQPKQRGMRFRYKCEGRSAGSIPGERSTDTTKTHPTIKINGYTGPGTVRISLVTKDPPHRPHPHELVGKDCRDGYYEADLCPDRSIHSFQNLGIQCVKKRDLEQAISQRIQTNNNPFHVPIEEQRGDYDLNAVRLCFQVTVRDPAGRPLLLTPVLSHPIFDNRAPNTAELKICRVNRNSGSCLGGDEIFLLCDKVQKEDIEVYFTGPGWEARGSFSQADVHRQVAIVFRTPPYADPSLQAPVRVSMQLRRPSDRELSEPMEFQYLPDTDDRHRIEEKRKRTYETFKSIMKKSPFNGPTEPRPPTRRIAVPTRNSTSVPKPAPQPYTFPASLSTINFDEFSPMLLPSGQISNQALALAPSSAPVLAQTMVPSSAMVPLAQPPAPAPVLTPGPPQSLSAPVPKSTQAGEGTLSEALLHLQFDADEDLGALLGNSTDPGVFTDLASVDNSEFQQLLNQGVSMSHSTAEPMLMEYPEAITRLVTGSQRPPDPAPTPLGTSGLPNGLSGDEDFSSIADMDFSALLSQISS

`C=C1C(=O)O[C@@H]2[C@@H]3[C@@]4(C=C[C@@]3(C)[C@]3(C4)C(=O)O[C@@H]4[C@H]5C(C)=CC[C@H]5[C@](C)(O)C[C@H](OC(C)=O)[C@H]43)[C@](C)(O)CC[C@@H]12`: the IC50 in the assay with RAW264.7 [1] was 6.7 µM. In the assay with RAW264.7 [1], the inhibition result was “Dose-dependent effect”. Further, the “fold change (FC)” value with RAW264.7 [2] turned out to be 0.58; with RAW264.7 [5], 0.26; in assay [6] it was 0.76; with RAW264.7 [9], 0.61; in the assay on RAW264.7 [10] it was 0.13; with RAW264.7 [11], 0.52. For the same compound, the “fold change (FC)” value is 0.2 in the assay with RAW264.7 [12]; 0.15 in the assay with RAW264.7 [13]; 0.63 in the assay with RAW264.7 [14]; 0.58 in the assay with RAW264.7 [15]; 0.44 in the assay on RAW264.7 [16]; 1.83 in the assay on RAW264.7 [17]. For the same compound, the “fold change (FC)” value in the assay with RAW264.7 [18] is reported as 0.66. Besides, the inhibition result (in the assay with RAW264.7 [3]; in assay [4]; with RAW264.7 [5]; in assay [6]; in the assay with Rattus norvegicus [8]) was “Active” in each case. Moreover, in the assay on Rattus norvegicus [7], the inhibition in vivo at 10 mg/kg is 22%.

These data come from ChEMBL document CHEMBL3259611, “Suppression of inflammatory responses by handelin, a guaianolide dimer from Chrysanthemum boreale, via downregulation of NF-κB signaling and pro-inflammatory cytokine production” (J Nat Prod, 2014).
